Laboratory results as given in ChEMBL document CHEMBL5058577, “EUbOPEN Chemogenomics Library 2 (Multiplex)” (2022).

Test system: Fibroblast
Assay: Multiplex assay against human fibroblast
Type: toxicity, cell-based
Outline: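 Hoechst33342, BioTracker Green Microtubule Cytoskeleton Dye, MitoTracker Red and Annexin V Alexa Fluor 680 were added to live cells at seeding, and imaging on a CQ1 microscope at 37°C and 5% CO2 followed compound addition. Gating by CellPathfinder machine learning separated cells into Hoechst high-intensity objects or normal cells, then normal cells into healthy, pyknosed or fragmented nuclei, then pyknosed cells into mitotic or apoptotic. Per cents of healthy-nucleus cells are reported for the tubulin, mitochondrial-mass and membrane-permeability phenotypes.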

[1] = 12 h, 1 µM, compound concentration 1 uM, replicate 1
[2] = 12 h, 1 µM, compound concentration 1 uM, replicate 2
[3] = 12 h, 10 µM, compound concentration 10 uM, replicate 1
[4] = 12 h, 10 µM, compound concentration 10 uM, replicate 2
[5] = 24 h, 1 µM, compound concentration 1 uM, replicate 1
[6] = 24 h, 1 µM, compound concentration 1 uM, replicate 2
[7] = 24 h, 10 µM, compound concentration 10 uM, replicate 1
[8] = 24 h, 10 µM, compound concentration 10 uM, replicate 2
[9] = 48 h, 1 µM, compound concentration 1 uM, replicate 1
[10] = 48 h, 1 µM, compound concentration 1 uM, replicate 2
[11] = 48 h, 10 µM, compound concentration 10 uM, replicate 1
[12] = 48 h, 10 µM, compound concentration 10 uM, replicate 2

## Cc1c(CC(=O)O)c2cccnc2n1Cc1ccc(S(C)(=O)=O)cc1C(F)(F)F [FEVIPIPRANT]
[1]
  Population Apoptotic (%): 44%
  Population Fragmented Nuclei (%): 22%
  Population Healthy Nuclei (%): 60%
  Population Hoechst High Intensity Objects (%): 3%
  Population Membrane Permeable-Phenotype (%): 1%
  Population Mitochondria Different-Phenotype (%): 3%
  Population Mitotic Cells (%): 55%
  Population Normal (%): 96%
  Population Pyknosed Nuclei (%): 18%
  Population Tubulin-Different-Phenotype (%): 20%
  Total Cell Count: 156
[2]
  Population Apoptotic (%): 25%
  Population Fragmented Nuclei (%): 33%
  Population Healthy Nuclei (%): 48%
  Population Membrane Permeable-Phenotype (%): 13%
  Population Mitochondria Different-Phenotype (%): 12%
  Population Mitotic Cells (%): 74%
  Population Pyknosed Nuclei (%): 17%
  Population Tubulin-Different-Phenotype (%): 56%
[3]
  Population Apoptotic (%): 34%
  Population Fragmented Nuclei (%): 10%
  Population Healthy Nuclei (%): 71%
  Population Hoechst High Intensity Objects (%): 3%
  Population Membrane Permeable-Phenotype (%): 1%
  Population Mitochondria Different-Phenotype (%): 4%
  Population Mitotic Cells (%): 65%
  Population Normal (%): 96%
  Population Pyknosed Nuclei (%): 17%
  Population Tubulin-Different-Phenotype (%): 25%
  Total Cell Count: 132
[4]
  Population Apoptotic (%): 22%
  Population Fragmented Nuclei (%): 21%
  Population Healthy Nuclei (%): 54%
  Population Hoechst High Intensity Objects (%): 5%
  Population Membrane Permeable-Phenotype (%): 9%
  Population Mitochondria Different-Phenotype (%): 6%
  Population Mitotic Cells (%): 77%
  Population Normal (%): 94%
  Population Pyknosed Nuclei (%): 23%
  Population Tubulin-Different-Phenotype (%): 55%
  Total Cell Count: 139
[5]
  Population Apoptotic (%): 55%
  Population Fragmented Nuclei (%): 14%
  Population Healthy Nuclei (%): 66%
  Population Hoechst High Intensity Objects (%): 3%
  Population Membrane Permeable-Phenotype (%): 1%
  Population Mitochondria Different-Phenotype (%): 5%
  Population Mitotic Cells (%): 44%
  Population Normal (%): 96%
  Population Pyknosed Nuclei (%): 19%
  Population Tubulin-Different-Phenotype (%): 23%
  Total Cell Count: 156
[6]
  Population Apoptotic (%): 52%
  Population Fragmented Nuclei (%): 35%
  Population Healthy Nuclei (%): 47%
  Population Membrane Permeable-Phenotype (%): 4%
  Population Mitochondria Different-Phenotype (%): 8%
  Population Mitotic Cells (%): 48%
  Population Pyknosed Nuclei (%): 17%
  Population Tubulin-Different-Phenotype (%): 50%
  Total Cell Count: 150
[7]
  Population Apoptotic (%): 57%
  Population Fragmented Nuclei (%): 16%
  Population Healthy Nuclei (%): 67%
  Population Hoechst High Intensity Objects (%): 1%
  Population Membrane Permeable-Phenotype (%): 1%
  Population Mitochondria Different-Phenotype (%): 2%
  Population Mitotic Cells (%): 42%
  Population Normal (%): 98%
  Population Pyknosed Nuclei (%): 16%
  Population Tubulin-Different-Phenotype (%): 24%
  Total Cell Count: 130
[8]
  Population Apoptotic (%): 31%
  Population Fragmented Nuclei (%): 22%
  Population Healthy Nuclei (%): 55%
  Population Hoechst High Intensity Objects (%): 7%
  Population Membrane Permeable-Phenotype (%): 5%
  Population Mitochondria Different-Phenotype (%): 5%
  Population Mitotic Cells (%): 68%
  Population Normal (%): 92%
  Population Pyknosed Nuclei (%): 21%
  Population Tubulin-Different-Phenotype (%): 52%
  Total Cell Count: 146
[9]
  Population Apoptotic (%): 65%
  Population Fragmented Nuclei (%): 16%
  Population Healthy Nuclei (%): 67%
  Population Hoechst High Intensity Objects (%): 5%
  Population Membrane Permeable-Phenotype (%): 0%
  Population Mitochondria Different-Phenotype (%): 4%
  Population Mitotic Cells (%): 35%
  Population Normal (%): 94%
  Population Pyknosed Nuclei (%): 16%
  Population Tubulin-Different-Phenotype (%): 16%
  Total Cell Count: 132
[10]
  Population Apoptotic (%): 63%
  Population Fragmented Nuclei (%): 39%
  Population Healthy Nuclei (%): 47%
  Population Hoechst High Intensity Objects (%): 6%
  Population Membrane Permeable-Phenotype (%): 4%
  Population Mitochondria Different-Phenotype (%): 8%
  Population Mitotic Cells (%): 36%
  Population Normal (%): 93%
  Population Pyknosed Nuclei (%): 12%
  Population Tubulin-Different-Phenotype (%): 47%
  Total Cell Count: 157
[11]
  Population Apoptotic (%): 73%
  Population Fragmented Nuclei (%): 22%
  Population Healthy Nuclei (%): 62%
  Population Hoechst High Intensity Objects (%): 2%
  Population Membrane Permeable-Phenotype (%): 0%
  Population Mitochondria Different-Phenotype (%): 3%
  Population Mitotic Cells (%): 26%
  Population Normal (%): 97%
  Population Pyknosed Nuclei (%): 14%
  Population Tubulin-Different-Phenotype (%): 29%
  Total Cell Count: 132
[12]
  Population Apoptotic (%): 58%
  Population Fragmented Nuclei (%): 32%
  Population Healthy Nuclei (%): 53%
  Population Membrane Permeable-Phenotype (%): 3%
  Population Mitochondria Different-Phenotype (%): 2%
  Population Mitotic Cells (%): 41%
  Population Tubulin-Different-Phenotype (%): 52%
  Total Cell Count: 171
